From ChEMBL document CHEMBL1221371, “Norterpenoids and related peroxides from the formosan marine sponge Negombata corticata” (J Nat Prod, 2010)

Columns and labels:
[1] = tested on: MDA-MB-231; experiment: Cytotoxicity against human MDA-MB-231 cells by MTT assay; assay type: functional, cell-based
Procedure, shortened: (§1)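 Human cancer cell lines were obtained from ATCC. Viability was read colorimetrically by MTT reduction, with doxorubicin as the positive control. IC50 values were derived in µM.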

[2] = tested on: MCF7; experiment: Cytotoxicity against human MCF7 cells by MTT assay; assay type: functional, cell-based; procedure, shortened: as §1
[3] = tested on: HepG2; experiment: Cytotoxicity against human HepG2 cells by MTT assay; assay type: functional, cell-based; procedure, shortened: as §1
[4] = Cytotoxicity against human Hep3B cells by MTT assay; assay type: functional, cell-based, Hep 3B2; procedure, shortened: as §1
[5] = tested on: A549; experiment: Cytotoxicity against human A549 cells by MTT assay; assay type: functional, cell-based; procedure, shortened: as §1

Compound | IC50 [1] | IC50 [2] | IC50 [3] | IC50 [4] | IC50 [5]
CC(=O)CCCC(C)(C)C(=O)CCC(C)=O | > 50 µM | > 50 µM | > 50 µM | > 50 µM | > 50 µM
COC(=O)[C@@H](C)[C@@H]1CC[C@](C)(CCC(=O)C(C)(C)CCCC(C)=O)OO1 [DIACARPEROXIDE B] | 11.9 µM | 11.9 µM | 11.9 µM | 11.9 µM | 11.9 µM
COc1cccc2c1C(=O)c1c(O)c3c(c(O)c1C2=O)C[C@@](O)(C(=O)CO)C[C@@H]3O[C@H]1C[C@H](N)[C@H](O)[C@H](C)O1 [DOXORUBICIN] | 0.24 µM | – | 0.19 µM | 0.14 µM | –
C=C1CCCC(C)(C)C1CC[C@@]1(C)CC[C@H]([C@@H](C)C(=O)O)OO1 (stereo partly drawn) [NAPAPUIN B] | 0.3 µM | 5.9 µM | 0.9 µM | 41.3 µM | 0.6 µM
C=C1CCCC(C)(C)C1CC[C@@](C)(O)CC[C@@H](O)[C@@H](C)C(=O)OC (stereo partly drawn) [NEGOMBATODIOL] | > 50 µM | > 50 µM | > 50 µM | > 50 µM | > 50 µM
C=C1CCCC(C)(C)C1CC[C@]1(C)CCC(=O)O1 (stereo partly drawn) [NEGOMBATOLACTONE] | > 50 µM | > 50 µM | > 50 µM | > 50 µM | > 50 µM
C/C(=C\CC[C@]1(C)CC[C@H]([C@@H](C)C(=O)O)OO1)CCC12OC1(C)CCCC2(C)C (stereo partly drawn) [NEGOMBATOPEROXIDE A] | > 50 µM | > 50 µM | > 50 µM | > 50 µM | > 50 µM
CC(=O)/C=C/C[C@]1(C)CC[C@H]([C@@H](C)C(=O)O)OO1 [NEGOMBATOPEROXIDE B] | > 50 µM | > 50 µM | > 50 µM | > 50 µM | > 50 µM
C[C@@H](C(=O)O)[C@H]1CC[C@@](C)(C/C=C/C2(C)CCC(=O)O2)OO1 (stereo partly drawn) [NEGOMBATOPEROXIDE C/D] | > 50 µM | > 50 µM | > 50 µM | > 50 µM | > 50 µM
C=C1CCCC(C)(C)C1CC[C@]1(C)CC[C@H]([C@@H](C)C(=O)OC)OO1 (stereo partly drawn) [NUAPAPUIN B] | 3.5 µM | 38.5 µM | 2.9 µM | 23.7 µM | 5.38 µM
